Published values of several laboratories.
Protocols differ between the studies behind these lines.
DPP9: Dipeptidyl peptidase 9 (DPP9, Homo sapiens, UniProt Q86TI2)
Oprd1: Delta-type opioid receptor (Oprd1, Rattus norvegicus, UniProt P33533)

SMILES	target	test	setting	endpoint	value
COc1cc(Cl)c(C(=O)N[C@@H](CN[C@H]2CC[C@@H](N)CC2)Cc2ccc(C#N)cc2)cc1-c1ccc(CN[C@H](C)c2ccc(C)cc2)o1	MAP kinase-activated protein kinase 3 (MAPKAPK3, Homo sapiens, UniProt Q16644)	enzyme activity, inhibitor	1 µM	remaining activity	107%
CN1CCN(c2ccc(Nc3nccc(-c4cccc([N+](=O)[O-])c4)n3)cc2C(F)(F)F)CC1	Cyclin-dependent kinase 2 homolog (CRK2, Plasmodium falciparum, UniProt P61075)	cell-free assay	10 µM	remaining signal	93%
N=C(N)c1ccc2cc(OC(=O)c3ccc(N=C(N)N)cc3)ccc2c1	DPP9	enzyme activity, inhibitor	10 µM	inhibition	13%
Oc1ccc(C[C@@H]2CN([C@H](Cc3ccc4ccccc4c3)CN3CCC[C@H]3CN3CCNC[C@@H]3Cc3ccc4ccccc4c3)CCN2CCC23CC4CC(CC(C4)C2)C3)cc1	Oprd1	ligand displacement, radioligand	0.5 µM, 2 h, pH 7.5, cell membranes	remaining binding	94.4%
CN(C)C(=O)COC(=O)Cc1ccc(OC(=O)c2ccc(NC(=N)N)cc2)cc1	Ubiquitin carboxyl-terminal hydrolase 14 (USP14, Homo sapiens, UniProt P54578)	enzyme activity, inhibitor	10 µM	inhibition	0%
CN(C(=O)[C@H](Cc1ccccc1)NC(=O)[C@@H](NC(=O)OCc1ccccc1)C(C)(C)C)N(C#N)CCC(N)=O	Cathepsin B (CTSB, Homo sapiens, UniProt P07858)	enzyme activity, inhibitor		kon	7020 M⁻¹ s⁻¹
CCN(CC)CCCC[C@H](NC(=O)[C@H](CC(C)C)NC(=O)[C@H](C)NC(=O)[C@H](Cc1ccccc1)NC(=O)c1ccc(C(C)(C)C)cc1)C(=O)N[C@@H](CO)C(=O)OC	Bromodomain-containing protein 7 (BRD7, Homo sapiens, UniProt Q9NPI1)	thermal stability, DSF	25 µM	ΔTm	0.08 °C
C#Cc1n[nH]c2c(-c3cn([C@@H](C)c4ccccc4)c(=O)[nH]c3=O)cc(F)cc12	Tyrosine-protein kinase ZAP-70 (ZAP70, Homo sapiens, UniProt P43403)	enzyme activity, inhibitor	0.1 µM	inhibition	2%
CC[C@@H](C)[C@@H]1CN([C@H](Cc2ccc3ccccc3c2)CN2CCC[C@H]2CN2CCNC[C@@H]2CO)CCN1CCc1ccc(Cl)c(Cl)c1	Oprd1	ligand displacement, radioligand	0.5 µM, 2 h, pH 7.5, cell membranes	remaining binding	87.7%
COc1ncccc1-c1cnn2ccc(N3CCN(C(=O)OC(C)C)CC3)nc12	Serine/threonine-protein kinase TNNI3K (TNNI3K, Homo sapiens, UniProt Q59H18)	binding, competition with immobilised ligand	1 µM	remaining binding	60%
C#Cc1n[nH]c2c(-c3cn(C(C)c4ccccn4)c(=O)[nH]c3=O)cc(F)cc12 (stereo not shown)	Cyclin-dependent kinase 2, with cyclin E1 (CDK2, Homo sapiens, UniProt P24941)	enzyme activity, inhibitor	1 µM	inhibition	-13.7%
Cc1nn(C)cc1-c1nc2c(N3CCN(Cc4ccc(Cl)cc4)CC3)c(Cl)cnc2[nH]1	Mitogen-activated protein kinase kinase kinase kinase 1 (MAP4K1, Homo sapiens, UniProt Q92918)	binding, competition with immobilised ligand	1 µM	remaining binding	74%
CC[C@@H](C)[C@@H]1CN([C@@H](CC2CCCCC2)CN2CCC[C@H]2CN2CCNC[C@@H]2CO)CCN1CCC12CC3CC(CC(C3)C1)C2	Oprd1	ligand displacement, radioligand	0.5 µM, 2 h, pH 7.5, cell membranes	remaining binding	90%
Nc1ncc(-c2nc(N3CCOCC3)nc(N3CCOCC3)n2)c(C(F)F)n1	Mitogen-activated protein kinase 6 (MAPK6, Homo sapiens, UniProt Q16659)	binding, competition with immobilised ligand	10 µM	remaining binding	88%
OC[C@H]1CNCCN1C[C@@H]1CCCN1C[C@H](CC1CCCCC1)N1CCN(CCc2ccc(Cl)c(Cl)c2)[C@H](Cc2ccc(O)cc2)C1	Oprd1	ligand displacement, radioligand	0.5 µM, 2 h, pH 7.5, cell membranes	remaining binding	88%
N#Cc1ccc(NCCNCC(=O)N2N=CCC2C#N)nc1 (stereo not shown)	DPP9	enzyme activity, inhibitor	10 µM	inhibition	87%
